One assay has as its system Escherichia coli. Put plainly: Antibacterial activity against Escherichia coli ATCC 25922 assessed as growth inhibition by broth microdilution method. Format: functional, organism-based. Put shortly: (§1)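 Preliminary screen: 10 µl of each bacterial suspension spotted on Mueller-Hinton agar containing compound at 1,000 µg ml⁻¹, then incubated 37 °C for 18 h. Inocula were prepared in sterile saline at 0.5 McFarland (150 × 10⁶ CFU ml⁻¹). Compounds were dissolved in DMSO stocks and diluted twofold in Mueller-Hinton broth, final 3.91–1,000 µg ml⁻¹. MIC read in µg ml⁻¹ (CLSI 2008), with ampicillin, cefuroxime and vancomycin as reference agents.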

The test system of another assay is Pseudomonas aeruginosa. Nature of the assay: Antibacterial activity against Pseudomonas aeruginosa ATCC 9027 assessed as growth inhibition by broth microdilution method. Type of assay: functional, organism-based. Put shortly: as §1
The subject of the next assay is Bacillus cereus. Put plainly: Antibacterial activity against Bacillus cereus ATCC 10876 assessed as growth inhibition by broth microdilution method. Format: functional. Put shortly:
as §1

The subject of assay [1] is Staphylococcus epidermidis. Nature of the assay: Antibacterial activity against Staphylococcus epidermidis ATCC 12228 assessed as growth inhibition by broth microdilution method. Format: functional. Put shortly:
as §1

Assay [2] deals with Staphylococcus aureus. Nature of the assay: Antibacterial activity against Staphylococcus aureus ATCC 25923 assessed as growth inhibition by broth microdilution method. Type of assay: functional. Put shortly: as §1
The test system of another assay is Klebsiella pneumoniae. Put plainly: Antibacterial activity against Klebsiella pneumoniae ATCC 13883 assessed as growth inhibition by broth microdilution method. Type of assay: functional, organism-based. Put shortly:
as §1

The subject of a further assay is Proteus mirabilis. Put plainly: Antibacterial activity against Proteus mirabilis ATCC 12453 assessed as growth inhibition by broth microdilution method. Format: functional, organism-based. The essentials:
as §1

Another assay has as its system Micrococcus luteus. Nature of the assay: Antibacterial activity against Micrococcus luteus ATCC 10240 assessed as growth inhibition by broth microdilution method. Type of assay: functional. Put shortly:
as §1

In a further assay the test system is Bacillus subtilis. Put plainly: Antibacterial activity against Bacillus subtilis ATCC 6633 assessed as growth inhibition by broth microdilution method. Format: functional. Put shortly:
as §1

The test system of assay [3] is Staphylococcus aureus. Put plainly: Antibacterial activity against Staphylococcus aureus 14001 assessed as growth inhibition by broth microdilution method. Type of assay: functional. Put shortly:
as §1

The source made the active and inactive calls. The calls are words filed in the database; no cut-off is given here.

Regarding `S=c1n(CN2CCOCC2)nc(-c2ccccc2Cl)n1-c1ccc(Br)cc1`, the “growth inhibition (GI)” value in the assay on Escherichia coli, with Pseudomonas aeruginosa, in the assay with Klebsiella pneumoniae and in the assay with Proteus mirabilis was “inactive” each time. The MBC in the assay on Bacillus cereus was above 1000 µg/mL; in assay [1] it was 500 µg/mL; in the assay on Staphylococcus aureus [2], 500 µg/mL; in the assay with Micrococcus luteus it was 250 µg/mL; in the assay on Bacillus subtilis, 250 µg/mL; in the assay on Staphylococcus aureus [3] it was 500 µg/mL. For the same compound, the MIC is 125 µg/mL in the assay on Bacillus cereus; 125 µg/mL in assay [1]; 125 µg/mL with Staphylococcus aureus [2]; 62.5 µg/mL with Micrococcus luteus; 125 µg/mL with Bacillus subtilis; 250 µg/mL in the assay on Staphylococcus aureus [3].
Take `CN[C@H](CC(C)C)C(=O)N[C@H]1C(=O)N[C@@H](CC(N)=O)C(=O)N[C@H]2C(=O)N[C@H]3C(=O)N[C@H](C(=O)N[C@H](C(=O)O)c4cc(O)cc(O)c4-c4cc3ccc4O)[C@H](O)c3ccc(c(Cl)c3)Oc3cc2cc(c3O[C@@H]2O[C@H](CO)[C@@H](O)[C@H](O)[C@H]2O[C@H]2C[C@](C)(N)[C@H](O)[C@H](C)O2)Oc2ccc(cc2Cl)[C@H]1O` [VANCOMYCIN]: in the assay on Staphylococcus aureus [3], the MBC came out at 3.91 µg/mL and the MIC came out at 0.98 µg/mL.
In the case of `S=c1n(CN2CCCCC2)nc(-c2ccccc2Cl)n1-c1ccc(Br)cc1`, the “growth inhibition (GI)” value with Escherichia coli, in the assay with Pseudomonas aeruginosa, with Klebsiella pneumoniae and with Proteus mirabilis was “inactive” each time. Moreover, the MBC (in the assay on Bacillus cereus; in [1]; in the assay with Staphylococcus aureus [2]; with Micrococcus luteus; with Bacillus subtilis; in the assay on Staphylococcus aureus [3]) was above 1000 µg/mL each time. Also, the MIC in the assay on Bacillus cereus came out at 1000 µg/mL; in assay [1], 1000 µg/mL; in the assay with Staphylococcus aureus [2], 500 µg/mL; with Micrococcus luteus, 500 µg/mL; with Bacillus subtilis, 250 µg/mL; with Staphylococcus aureus [3], 500 µg/mL.
Turning to `CCN(CC)Cn1nc(-c2cccc(Cl)c2)n(-c2ccc(Br)cc2)c1=S`, the “growth inhibition (GI)” value in the assay with Escherichia coli, in the assay on Pseudomonas aeruginosa, with Klebsiella pneumoniae and with Proteus mirabilis was “inactive” in each case. Also, the MBC with Bacillus cereus is above 1000 µg/mL; in assay [1], above 1000 µg/mL; in the assay on Staphylococcus aureus [2], above 1000 µg/mL; in the assay with Micrococcus luteus it was 500 µg/mL; in the assay on Bacillus subtilis it was 500 µg/mL. The MIC in the assay with Bacillus cereus is 62.5 µg/mL; in [1], 62.5 µg/mL; in the assay with Staphylococcus aureus [2] it was 31.2 µg/mL; in the assay with Micrococcus luteus, 31.2 µg/mL; in the assay on Bacillus subtilis, 62.5 µg/mL.
For the compound `S=c1n(CN2CCCCC2)nc(-c2ccccc2)n1-c1ccc(Br)cc1`, the “growth inhibition (GI)” value with Escherichia coli, in the assay with Pseudomonas aeruginosa, in the assay on Klebsiella pneumoniae and with Proteus mirabilis was “inactive” throughout. Moreover, the MBC is above 1000 µg/mL in the assay with Bacillus cereus; above 1000 µg/mL in assay [1]; above 1000 µg/mL in the assay with Staphylococcus aureus [2]; 1000 µg/mL in the assay on Micrococcus luteus; above 1000 µg/mL in the assay with Bacillus subtilis; above 1000 µg/mL in the assay on Staphylococcus aureus [3]. Besides, the MIC with Bacillus cereus was 1000 µg/mL; in assay [1], 1000 µg/mL; in the assay on Staphylococcus aureus [2] it was 1000 µg/mL; in the assay on Micrococcus luteus it was 500 µg/mL; in the assay with Bacillus subtilis, 1000 µg/mL; in the assay with Staphylococcus aureus [3], 1000 µg/mL.
Take `S=c1n(CN2CCCC2)nc(-c2ccccc2)n1-c1ccc(Br)cc1`: the “growth inhibition (GI)” value in the assay with Escherichia coli, in the assay on Pseudomonas aeruginosa, in the assay on Klebsiella pneumoniae and in the assay on Proteus mirabilis was “inactive” in each case. For the same compound, the MBC is above 1000 µg/mL in the assay on Bacillus cereus; above 1000 µg/mL in assay [1]; above 1000 µg/mL in the assay with Staphylococcus aureus [2]; 1000 µg/mL with Micrococcus luteus; 1000 µg/mL in the assay on Bacillus subtilis; above 1000 µg/mL with Staphylococcus aureus [3]. Besides, the MIC in the assay with Bacillus cereus was found to be 1000 µg/mL; in [1], 1000 µg/mL; with Staphylococcus aureus [2], 1000 µg/mL; in the assay on Micrococcus luteus it was 500 µg/mL; in the assay with Bacillus subtilis, 500 µg/mL; with Staphylococcus aureus [3] it was 1000 µg/mL.
On to `CO/N=C(\C(=O)N[C@@H]1C(=O)N2C(C(=O)O)=C(COC(N)=O)CS[C@H]12)c1ccco1` [CEFUROXIME], for which the minimum inhibitory concentration (MIC) with Bacillus cereus was 31.2 µg/mL; in assay [1], 0.24 µg/mL; in the assay on Staphylococcus aureus [2], 0.49 µg/mL; with Micrococcus luteus it was 0.98 µg/mL; with Bacillus subtilis it was 15.6 µg/mL.
Consider `S=c1n(CN2CCCC2)nc(-c2ccccc2Cl)n1-c1ccc(Br)cc1`, for which the “growth inhibition (GI)” value in the assay on Escherichia coli, in the assay on Pseudomonas aeruginosa, in the assay on Klebsiella pneumoniae and in the assay with Proteus mirabilis was “inactive” each time. The MBC in the assay with Bacillus cereus is above 1000 µg/mL; in assay [1], 500 µg/mL; in the assay with Staphylococcus aureus [2], 500 µg/mL; in the assay with Micrococcus luteus, 1000 µg/mL; in the assay on Bacillus subtilis, 125 µg/mL; with Staphylococcus aureus [3] it was 500 µg/mL. Also, the MIC with Bacillus cereus is 62.5 µg/mL; in [1] it was 31.2 µg/mL; in the assay on Staphylococcus aureus [2], 31.2 µg/mL; with Micrococcus luteus, 62.5 µg/mL; in the assay on Bacillus subtilis, 15.6 µg/mL; in the assay with Staphylococcus aureus [3] it was 125 µg/mL.
Turning to `CCN(CC)Cn1nc(-c2ccc(Cl)cc2)n(-c2ccc(Br)cc2)c1=S`, the “growth inhibition (GI)” value in the assay with Escherichia coli, in the assay with Pseudomonas aeruginosa, with Klebsiella pneumoniae and in the assay on Proteus mirabilis was “inactive” throughout. Besides, the minimum bactericidal concentration (MBC) came out at 250 µg/mL with Bacillus cereus; 250 µg/mL in assay [1]; 250 µg/mL with Staphylococcus aureus [2]; 62.5 µg/mL in the assay with Micrococcus luteus; 500 µg/mL with Bacillus subtilis; 250 µg/mL in the assay on Staphylococcus aureus [3]. Moreover, the MIC is 31.2 µg/mL in the assay on Bacillus cereus; 31.2 µg/mL in assay [1]; 31.2 µg/mL in the assay with Staphylococcus aureus [2]; 15.6 µg/mL in the assay with Micrococcus luteus; 31.2 µg/mL in the assay on Bacillus subtilis; 62.5 µg/mL with Staphylococcus aureus [3].
Turning to `S=c1n(CN2CCCCC2)nc(-c2cccc(Cl)c2)n1-c1ccc(Br)cc1`, the “growth inhibition (GI)” value in the assay on Escherichia coli, with Pseudomonas aeruginosa, with Klebsiella pneumoniae and in the assay with Proteus mirabilis was “inactive” in each case. For the same compound, the MBC with Bacillus cereus was 1000 µg/mL; in assay [1], above 1000 µg/mL; with Staphylococcus aureus [2], above 1000 µg/mL; in the assay with Micrococcus luteus, above 1000 µg/mL; with Bacillus subtilis, 1000 µg/mL. Besides, the MIC was 62.5 µg/mL in the assay with Bacillus cereus; 62.5 µg/mL in assay [1]; 31.2 µg/mL in the assay with Staphylococcus aureus [2]; 31.2 µg/mL with Micrococcus luteus; 62.5 µg/mL with Bacillus subtilis.
Regarding `CCN(CC)Cn1nc(-c2ccccc2)n(-c2ccc(Br)cc2)c1=S`, the “growth inhibition (GI)” value in the assay with Escherichia coli, with Pseudomonas aeruginosa, in the assay with Klebsiella pneumoniae and with Proteus mirabilis was “inactive” each time. Besides, the MBC (in the assay on Bacillus cereus; in assay [1]; with Staphylococcus aureus [2]; in the assay with Micrococcus luteus; with Bacillus subtilis; in the assay on Staphylococcus aureus [3]) was above 1000 µg/mL in each case. Moreover, the MIC (in the assay with Bacillus cereus; in [1]; in the assay with Staphylococcus aureus [2]; with Micrococcus luteus; in the assay with Bacillus subtilis; in the assay on Staphylococcus aureus [3]) was 1000 µg/mL in each case.
Take `CC1(C)S[C@@H]2[C@H](NC(=O)[C@H](N)c3ccccc3)C(=O)N2[C@H]1C(=O)O` [AMPICILLIN]: the MIC in the assay on Bacillus cereus is 62.5 µg/mL.
For `S=c1n(CN2CCCC2)nc(-c2cccc(Cl)c2)n1-c1ccc(Br)cc1`, the “growth inhibition (GI)” value with Escherichia coli, in the assay with Pseudomonas aeruginosa, with Klebsiella pneumoniae and in the assay on Proteus mirabilis was “inactive” each time. Further, the MBC in the assay on Bacillus cereus is above 1000 µg/mL; in assay [1], above 1000 µg/mL; with Staphylococcus aureus [2], above 1000 µg/mL; in the assay on Micrococcus luteus it was above 1000 µg/mL; in the assay on Bacillus subtilis, 500 µg/mL. The MIC with Bacillus cereus is 62.5 µg/mL; in assay [1] it was 250 µg/mL; in the assay with Staphylococcus aureus [2], 31.2 µg/mL; in the assay with Micrococcus luteus it was 62.5 µg/mL; with Bacillus subtilis it was 62.5 µg/mL.
Regarding `S=c1n(CN2CCOCC2)nc(-c2cccc(Cl)c2)n1-c1ccc(Br)cc1`, the “growth inhibition (GI)” value in the assay with Escherichia coli, in the assay with Pseudomonas aeruginosa, with Klebsiella pneumoniae and in the assay with Proteus mirabilis was “inactive” in each case. In addition, the MBC in the assay on Bacillus cereus was above 1000 µg/mL; in assay [1] it was above 1000 µg/mL; in the assay on Staphylococcus aureus [2] it was above 1000 µg/mL; in the assay on Micrococcus luteus, 500 µg/mL; in the assay with Bacillus subtilis, 1000 µg/mL. In addition, the MIC in the assay with Bacillus cereus turned out to be 62.5 µg/mL; in assay [1], 125 µg/mL; in the assay on Staphylococcus aureus [2] it was 31.2 µg/mL; in the assay with Micrococcus luteus it was 31.2 µg/mL; with Bacillus subtilis, 62.5 µg/mL.

The values are drawn from ChEMBL document CHEMBL3044979, “Microbiologically active Mannich bases derived from 1,2,4-triazoles. The effect of C-5 substituent on antibacterial activity” (2013).
